Active and inactive are the calls of the source. The calls are words filed in the database; no cut-off is given here.
Columns and labels:
[1] = system: Mus musculus; assay: Inhibition of LRRK2 in mouse assessed as inhibition of Ser910 autophosphorylation in spleen at 100 mg/kg, ip by immunoblot method; type: functional, organism-based; design: dose 100 mg/kg
[2] = target: Mitogen-activated protein kinase 1 (Homo sapiens) (UniProt P28482); assay: Inhibition of ERK2 assessed as residual activity at 10 uM relative to control
[3] = target: Inhibitor of nuclear factor kappa-B kinase subunit alpha (Homo sapiens) (UniProt O15111); assay: Inhibition of IKK-alpha assessed as residual activity at 10 uM relative to control
[4] = target: T1, Serine/threonine-protein kinase STK11 (Homo sapiens) (UniProt Q15831); assay: Inhibition of LKB1 assessed as residual activity at 10 uM
T1 sequence (whole entry): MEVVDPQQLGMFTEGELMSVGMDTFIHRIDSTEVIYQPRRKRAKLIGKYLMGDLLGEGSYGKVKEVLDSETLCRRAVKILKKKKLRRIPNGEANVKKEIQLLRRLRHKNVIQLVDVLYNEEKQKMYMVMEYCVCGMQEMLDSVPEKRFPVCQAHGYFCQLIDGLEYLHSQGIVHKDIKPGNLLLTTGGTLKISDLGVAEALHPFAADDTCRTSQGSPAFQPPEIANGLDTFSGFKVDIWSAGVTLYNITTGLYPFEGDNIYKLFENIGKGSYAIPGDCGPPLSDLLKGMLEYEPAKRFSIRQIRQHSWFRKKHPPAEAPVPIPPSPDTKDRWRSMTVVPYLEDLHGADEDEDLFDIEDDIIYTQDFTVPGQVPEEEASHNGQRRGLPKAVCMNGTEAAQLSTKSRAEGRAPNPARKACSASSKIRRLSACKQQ

[5] = target: Serine/threonine-protein kinase Nek6 (Homo sapiens) (UniProt Q9HC98); assay: Inhibition of NEK6 assessed as residual activity at 10 uM
[6] = target: Casein kinase I isoform gamma-3 (Homo sapiens) (UniProt Q9Y6M4); assay: Inhibition of CSNK1G3 assessed as residual activity at 10 uM relative to control
In short: (§1)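 Competition kinase-binding assay (KINOMEscan) across a non-redundant panel of 329 kinases beyond the radiometric panel; residual binding expressed relative to control.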

[7] = target: Macrophage-stimulating protein receptor (Homo sapiens) (UniProt Q04912); assay: Inhibition of MST1R assessed as residual activity at 10 uM relative to control
[8] = target: Cyclin-dependent kinase 2/cyclin A (Homo sapiens) (UniProt P24941+P20248+P78396); assay: Inhibition of CDK2-Cyclin A assessed as residual activity at 10 uM; type: protein-complex assay
[9] = target: Tyrosine-protein kinase ZAP-70 (Homo sapiens) (UniProt P43403); assay: Inhibition of ZAP70 assessed as residual activity at 1 uM
[10] = target: Casein kinase I isoform gamma-1 (Homo sapiens) (UniProt Q9HCP0); assay: Inhibition of CSNK1G1 assessed as residual activity at 10 uM relative to control; in short: as §1
[11] = target: T2, NUAK family SNF1-like kinase 1 (Homo sapiens) (UniProt O60285); assay: Inhibition of ARK5 assessed as residual activity at 10 uM relative to control
T2 sequence (whole entry): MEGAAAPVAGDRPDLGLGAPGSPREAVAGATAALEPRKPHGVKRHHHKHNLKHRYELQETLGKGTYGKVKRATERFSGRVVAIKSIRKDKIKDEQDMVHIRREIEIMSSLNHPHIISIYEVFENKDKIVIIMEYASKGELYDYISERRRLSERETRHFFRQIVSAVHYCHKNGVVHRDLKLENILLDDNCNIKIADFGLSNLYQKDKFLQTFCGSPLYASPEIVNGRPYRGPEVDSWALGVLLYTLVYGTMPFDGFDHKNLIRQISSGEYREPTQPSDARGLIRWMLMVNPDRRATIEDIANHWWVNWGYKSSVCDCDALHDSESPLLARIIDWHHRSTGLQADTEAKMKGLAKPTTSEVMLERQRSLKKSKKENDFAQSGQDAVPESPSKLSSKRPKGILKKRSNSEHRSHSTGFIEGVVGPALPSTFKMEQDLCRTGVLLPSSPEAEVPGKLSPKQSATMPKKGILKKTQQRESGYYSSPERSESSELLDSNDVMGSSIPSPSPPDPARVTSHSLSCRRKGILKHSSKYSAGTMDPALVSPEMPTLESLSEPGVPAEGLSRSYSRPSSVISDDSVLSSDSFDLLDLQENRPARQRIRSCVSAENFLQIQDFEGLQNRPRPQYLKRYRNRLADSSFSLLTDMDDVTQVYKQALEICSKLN

[12] = target: Tyrosine-protein kinase CSK (Homo sapiens) (UniProt P41240); assay: Inhibition of CSK assessed as residual activity at 1 uM
In short: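 Radioactivity-based enzymatic assay against a panel of 131 kinases (Dundee profiling). Activity remaining was measured with compound present at the stated concentration.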

[13] = system: Tyrosine-protein kinase ABL1 (Homo sapiens), P00519 [E255K]; assay: Inhibition of phosphorylated ABL1 E255K mutant assessed as residual activity at 10 uM relative to control
[14] = target: Serine/threonine-protein kinase SIK2 (Homo sapiens) (UniProt Q9H0K1); assay: Inhibition of SIK2 assessed as residual activity at 10 uM
[15] = target: Receptor tyrosine-protein kinase erbB-2 (Homo sapiens) (UniProt P04626); assay: Inhibition of ERBB2 assessed as residual activity at 10 uM relative to control; in short: as §1
[16] = system: Mast/stem cell growth factor receptor Kit (Homo sapiens), P10721 [V559D,T670I]; assay: Inhibition of KIT V559D,T670I mutant assessed as residual activity at 10 uM relative to control
[17] = target: Maternal embryonic leucine zipper kinase (Homo sapiens) (UniProt Q14680); assay: Inhibition of MELK assessed as residual activity at 1 uM

Chain of Serine/threonine-protein kinase Nek6 (Homo sapiens) (Q9HC98 whole entry, canonical isoform): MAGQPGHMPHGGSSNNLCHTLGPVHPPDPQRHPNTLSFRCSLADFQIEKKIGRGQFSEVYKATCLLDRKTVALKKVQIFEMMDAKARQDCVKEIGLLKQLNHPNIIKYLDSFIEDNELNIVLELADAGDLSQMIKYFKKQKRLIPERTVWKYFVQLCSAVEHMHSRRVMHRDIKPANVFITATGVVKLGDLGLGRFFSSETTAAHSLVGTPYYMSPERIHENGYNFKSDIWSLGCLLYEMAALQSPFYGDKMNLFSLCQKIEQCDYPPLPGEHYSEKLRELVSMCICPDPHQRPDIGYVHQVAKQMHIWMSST
Chain of Casein kinase I isoform gamma-3 (Homo sapiens) (Q9Y6M4 whole entry, looked up, canonical isoform): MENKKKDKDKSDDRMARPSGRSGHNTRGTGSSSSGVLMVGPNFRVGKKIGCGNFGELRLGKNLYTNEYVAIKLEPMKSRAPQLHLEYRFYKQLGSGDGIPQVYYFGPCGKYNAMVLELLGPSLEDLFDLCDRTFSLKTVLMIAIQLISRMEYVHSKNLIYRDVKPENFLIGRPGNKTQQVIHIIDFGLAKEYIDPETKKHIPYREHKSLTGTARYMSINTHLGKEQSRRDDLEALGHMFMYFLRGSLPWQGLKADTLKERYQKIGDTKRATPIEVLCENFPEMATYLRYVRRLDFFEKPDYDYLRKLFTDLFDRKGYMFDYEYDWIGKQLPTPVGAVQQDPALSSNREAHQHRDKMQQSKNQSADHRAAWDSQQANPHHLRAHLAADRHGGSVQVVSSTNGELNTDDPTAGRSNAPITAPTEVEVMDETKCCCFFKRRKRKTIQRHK
Chain of Tyrosine-protein kinase CSK (Homo sapiens) (P41240 2-450 limits assumed): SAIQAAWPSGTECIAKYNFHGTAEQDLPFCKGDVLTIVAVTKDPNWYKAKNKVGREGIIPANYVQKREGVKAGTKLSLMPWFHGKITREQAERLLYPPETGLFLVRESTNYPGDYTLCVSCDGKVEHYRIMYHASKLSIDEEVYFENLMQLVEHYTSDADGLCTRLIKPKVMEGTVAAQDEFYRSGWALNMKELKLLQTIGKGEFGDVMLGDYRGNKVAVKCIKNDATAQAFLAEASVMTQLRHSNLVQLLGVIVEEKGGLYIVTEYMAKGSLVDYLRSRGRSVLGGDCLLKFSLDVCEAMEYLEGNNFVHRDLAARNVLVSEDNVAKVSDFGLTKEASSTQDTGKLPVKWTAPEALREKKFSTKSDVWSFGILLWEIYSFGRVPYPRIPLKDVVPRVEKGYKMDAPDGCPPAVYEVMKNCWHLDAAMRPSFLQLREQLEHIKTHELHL
Chain of Macrophage-stimulating protein receptor (Homo sapiens) (Q04912 25-304 limits assumed): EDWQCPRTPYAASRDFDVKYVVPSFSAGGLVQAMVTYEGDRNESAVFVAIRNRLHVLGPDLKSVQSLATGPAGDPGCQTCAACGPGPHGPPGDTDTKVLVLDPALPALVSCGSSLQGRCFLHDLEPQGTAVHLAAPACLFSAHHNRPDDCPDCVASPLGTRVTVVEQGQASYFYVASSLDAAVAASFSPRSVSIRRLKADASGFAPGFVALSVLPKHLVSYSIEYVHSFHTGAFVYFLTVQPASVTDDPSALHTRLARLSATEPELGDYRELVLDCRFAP
Chain of Macrophage-stimulating protein receptor (Homo sapiens) (Q04912 310-1400 limits assumed): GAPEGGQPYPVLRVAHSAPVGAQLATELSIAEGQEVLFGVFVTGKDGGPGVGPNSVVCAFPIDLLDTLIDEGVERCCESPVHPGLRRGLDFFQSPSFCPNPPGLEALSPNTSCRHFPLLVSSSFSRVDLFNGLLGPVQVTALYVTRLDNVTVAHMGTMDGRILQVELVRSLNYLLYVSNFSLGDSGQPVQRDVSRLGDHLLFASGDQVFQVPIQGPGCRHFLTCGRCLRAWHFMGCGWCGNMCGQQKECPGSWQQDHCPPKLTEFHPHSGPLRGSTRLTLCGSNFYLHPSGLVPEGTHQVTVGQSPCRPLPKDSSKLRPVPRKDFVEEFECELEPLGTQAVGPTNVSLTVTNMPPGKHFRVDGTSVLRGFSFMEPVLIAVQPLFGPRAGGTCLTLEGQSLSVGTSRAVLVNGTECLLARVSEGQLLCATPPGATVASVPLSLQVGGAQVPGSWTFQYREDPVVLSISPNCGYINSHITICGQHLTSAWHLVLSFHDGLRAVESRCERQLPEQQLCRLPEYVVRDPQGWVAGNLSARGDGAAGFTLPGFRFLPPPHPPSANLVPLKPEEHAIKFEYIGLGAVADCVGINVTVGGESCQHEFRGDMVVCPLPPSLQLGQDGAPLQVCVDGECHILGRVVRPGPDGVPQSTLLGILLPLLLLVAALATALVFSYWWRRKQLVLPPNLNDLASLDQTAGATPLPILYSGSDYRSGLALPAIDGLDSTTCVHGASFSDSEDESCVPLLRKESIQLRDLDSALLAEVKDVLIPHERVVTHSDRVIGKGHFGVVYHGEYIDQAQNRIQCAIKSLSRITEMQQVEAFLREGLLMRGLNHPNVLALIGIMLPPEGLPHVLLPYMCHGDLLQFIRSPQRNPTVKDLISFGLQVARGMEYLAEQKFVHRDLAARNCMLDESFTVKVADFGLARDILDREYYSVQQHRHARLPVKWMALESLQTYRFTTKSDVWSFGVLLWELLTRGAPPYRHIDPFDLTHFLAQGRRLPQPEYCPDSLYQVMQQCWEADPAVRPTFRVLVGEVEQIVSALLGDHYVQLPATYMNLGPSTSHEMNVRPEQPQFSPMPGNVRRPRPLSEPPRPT
Chain of Tyrosine-protein kinase ZAP-70 (Homo sapiens) (P43403 whole entry, canonical isoform): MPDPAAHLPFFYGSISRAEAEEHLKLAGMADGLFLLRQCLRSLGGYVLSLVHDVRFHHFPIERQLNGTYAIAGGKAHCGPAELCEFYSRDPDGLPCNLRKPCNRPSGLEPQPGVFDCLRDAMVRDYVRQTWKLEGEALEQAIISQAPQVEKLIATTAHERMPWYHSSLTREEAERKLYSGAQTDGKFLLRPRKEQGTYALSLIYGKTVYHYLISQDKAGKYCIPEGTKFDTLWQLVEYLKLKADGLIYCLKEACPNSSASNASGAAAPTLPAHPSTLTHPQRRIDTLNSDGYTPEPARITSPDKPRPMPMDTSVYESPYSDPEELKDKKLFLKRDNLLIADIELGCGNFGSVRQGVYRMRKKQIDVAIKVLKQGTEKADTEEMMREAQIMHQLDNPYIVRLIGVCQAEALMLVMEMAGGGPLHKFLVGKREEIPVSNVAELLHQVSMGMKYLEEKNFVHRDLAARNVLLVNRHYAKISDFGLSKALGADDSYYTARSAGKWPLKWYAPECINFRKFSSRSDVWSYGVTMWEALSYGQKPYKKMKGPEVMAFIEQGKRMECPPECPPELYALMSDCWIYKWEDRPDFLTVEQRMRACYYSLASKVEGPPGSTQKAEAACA
Chain of Casein kinase I isoform gamma-1 (Homo sapiens) (Q9HCP0 whole entry, looked up, canonical isoform): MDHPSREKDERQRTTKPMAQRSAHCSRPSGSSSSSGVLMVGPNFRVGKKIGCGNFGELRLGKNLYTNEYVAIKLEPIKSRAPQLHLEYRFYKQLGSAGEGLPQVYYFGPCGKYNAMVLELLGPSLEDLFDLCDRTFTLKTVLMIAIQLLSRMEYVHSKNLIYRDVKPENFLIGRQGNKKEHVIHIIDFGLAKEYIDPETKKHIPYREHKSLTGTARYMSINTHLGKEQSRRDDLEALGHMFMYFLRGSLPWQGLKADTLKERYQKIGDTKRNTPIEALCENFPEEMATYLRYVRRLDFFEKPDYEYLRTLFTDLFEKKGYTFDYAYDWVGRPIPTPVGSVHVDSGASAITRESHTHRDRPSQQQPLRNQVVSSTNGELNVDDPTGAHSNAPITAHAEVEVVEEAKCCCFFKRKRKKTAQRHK
Chain of Tyrosine-protein kinase ABL1 (Homo sapiens), P00519 [E255K] (P00519 whole entry E255K): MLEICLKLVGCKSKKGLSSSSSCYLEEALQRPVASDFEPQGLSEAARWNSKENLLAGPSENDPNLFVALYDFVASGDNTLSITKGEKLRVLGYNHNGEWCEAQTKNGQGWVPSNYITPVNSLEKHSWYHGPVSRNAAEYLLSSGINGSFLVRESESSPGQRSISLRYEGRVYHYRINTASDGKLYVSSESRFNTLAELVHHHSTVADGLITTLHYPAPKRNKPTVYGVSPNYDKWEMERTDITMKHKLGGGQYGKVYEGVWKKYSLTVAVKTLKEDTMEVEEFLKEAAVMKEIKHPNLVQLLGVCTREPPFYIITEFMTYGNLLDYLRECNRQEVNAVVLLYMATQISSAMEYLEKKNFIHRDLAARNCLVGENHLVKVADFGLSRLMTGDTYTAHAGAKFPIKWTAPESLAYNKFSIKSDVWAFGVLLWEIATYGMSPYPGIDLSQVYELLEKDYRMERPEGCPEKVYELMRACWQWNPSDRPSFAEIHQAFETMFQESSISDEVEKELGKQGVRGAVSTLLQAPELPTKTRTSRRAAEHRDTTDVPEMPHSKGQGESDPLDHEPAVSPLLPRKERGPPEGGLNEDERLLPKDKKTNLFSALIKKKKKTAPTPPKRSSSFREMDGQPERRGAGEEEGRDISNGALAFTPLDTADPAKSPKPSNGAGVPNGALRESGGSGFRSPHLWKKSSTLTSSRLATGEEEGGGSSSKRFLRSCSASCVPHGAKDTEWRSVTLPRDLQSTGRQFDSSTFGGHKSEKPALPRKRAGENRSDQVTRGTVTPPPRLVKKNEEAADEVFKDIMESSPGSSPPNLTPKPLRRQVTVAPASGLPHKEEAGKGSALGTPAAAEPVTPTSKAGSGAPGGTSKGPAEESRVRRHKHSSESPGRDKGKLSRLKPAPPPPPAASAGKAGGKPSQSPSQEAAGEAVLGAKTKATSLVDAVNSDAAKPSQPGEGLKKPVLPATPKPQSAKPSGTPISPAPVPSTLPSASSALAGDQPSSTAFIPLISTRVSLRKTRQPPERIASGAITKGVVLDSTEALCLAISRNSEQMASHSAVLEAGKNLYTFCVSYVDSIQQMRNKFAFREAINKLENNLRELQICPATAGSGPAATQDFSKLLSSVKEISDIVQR

SMILES: O=C(Nc1cccnc1)c1cc(-c2ccnc(F)c2)ccc1OCc1ccccc1
- inhibition [1]: Active
- Activity [2]: 44%
- Activity [3]: 58%
- Activity [4]: 105%
- Activity [5]: 65%
- Activity [6]: 26%
- Activity [7]: 17%
- Activity [8]: 117%
- Activity [9]: 103%
- Activity [10]: 79%
- Activity [11]: 50%
- Activity [12]: 104%
- Activity [13]: 75%
- Activity [14]: 111%
- Activity [15]: 57%
- Activity [16]: 52%
- Activity [17]: 102%

— ChEMBL document CHEMBL2203081 (Bioorg Med Chem Lett, 2012)
